Reference: ChEMBL document CHEMBL4382268, “Glycyrrhetinic acid derivatives containing aminophosphonate ester species as multidrug resistance reversers that block the NF-κB pathway and cell proliferation” (Bioorg Med Chem Lett, 2018)

Columns and labels:
L02 = test: Antiproliferative activity against human HL-7702 cells after 48 hrs by MTT assay; assay type: functional, cell-based; conditions: L02, 48 h
How it was run: (§1)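 MTT read-out of antiproliferative activity across cancer lines HepG-2, NCI-H460, MGC-803, A549 and MG-63 and normal liver line HL-7702. IC50 given as mean ± S.D. of three separate experiments, each run in triplicate.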

MG-63 = test: Antiproliferative activity against human MG63 cells after 48 hrs by MTT assay; assay type: functional, cell-based; conditions: MG-63, 48 h; how it was run: as §1
MGC-803 = test: Antiproliferative activity against human MGC803 cells after 48 hrs by MTT assay; assay type: functional, cell-based; conditions: MGC-803, 48 h; how it was run: as §1
HepG2 = test: Antiproliferative activity against human HepG2 cells after 48 hrs by MTT assay; assay type: functional, cell-based; conditions: HepG2, 48 h; how it was run: as §1
[1] = Inhibition of TNF-alpha induced NF-kappaB activation in human A549 cells after 7 hrs by Bright-Glo luciferase reporter gene assay; assay type: cell-based
How it was run: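 A549 cells transiently cotransfected with an NF-κB-Luc reporter and stimulated with TNF-α. Luciferase read-out of inhibition gives IC50, the mean of at least three independent experiments each with triplicates.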

A549 = test: Antiproliferative activity against human A549 cells after 48 hrs by MTT assay; assay type: functional, cell-based; conditions: A549, 48 h; how it was run: as §1
NCI-H460 = test: Antiproliferative activity against human NCI-H460 cells after 48 hrs by MTT assay; assay type: functional, cell-based; conditions: NCI-H460, 48 h; how it was run: as §1
[2] = Homo sapiens, A549, 7 h, read-out: IC50

| Structure (SMILES) | IC50 (MGC-803) [µM] | IC50 (HepG2) [µM] | IC50 ([1]; a549) | IC50 (A549) [µM] | IC50 (NCI-H460) [µM] | IC50 [1, 2] [µM] | IC50 (L02) [µM] | IC50 (MG-63) [µM] |
| --- | --- | --- | --- | --- | --- | --- | --- | --- |
| CCOP(=O)(OCC)C(Nc1ccc(CC(=O)NCCCNC(=O)[C@@]2(C)CC[C@]3(C)CC[C@]4(C)C(=CC(=O)[C@@H]5[C@@]6(C)CC[C@H](O)C(C)(C)[C@@H]6CC[C@]54C)[C@@H]3C2)cc1)c1cccc(F)c1 (some centres undefined) | > 50 | > 50 | Not Active | > 50 | > 50 | – | > 50 | > 50 |
| CCOP(=O)(OCC)C(Nc1ccc(CC(=O)NCCCCNC(=O)[C@@]2(C)CC[C@]3(C)CC[C@]4(C)C(=CC(=O)[C@@H]5[C@@]6(C)CC[C@H](OC(C)=O)C(C)(C)[C@@H]6CC[C@]54C)[C@@H]3C2)cc1)c1cccc(Br)c1 (some centres undefined) | 41.8 | 48.2 | – | 39.6 | 47.6 | 27.1 | > 50 | > 50 |
| CCOP(=O)(OCC)C(Nc1ccc(CC(=O)NCCCCNC(=O)[C@@]2(C)CC[C@]3(C)CC[C@]4(C)C(=CC(=O)[C@@H]5[C@@]6(C)CC[C@H](O)C(C)(C)[C@@H]6CC[C@]54C)[C@@H]3C2)cc1)c1cccc(Br)c1 (some centres undefined) | > 50 | > 50 | – | > 50 | > 50 | > 30 | > 50 | > 50 |
| CCOP(=O)(OCC)C(Nc1ccc(CC(=O)NCCCNC(=O)[C@@]2(C)CC[C@]3(C)CC[C@]4(C)C(=CC(=O)[C@@H]5[C@@]6(C)CC[C@H](O)C(C)(C)[C@@H]6CC[C@]54C)[C@@H]3C2)cc1)c1cccc(OC)c1 (some centres undefined) | 45.2 | > 50 | Not Active | > 50 | > 50 | – | > 50 | 46.6 |
| CC[C@@]1(O)C(=O)OCc2c1cc1n(c2=O)Cc2cc3cc(O)ccc3nc2-1 [HYDROXYCAMPTOTHECIN] | 9.71 | – | – | 9.13 | 10.1 | – | 10.2 | 10.7 |
| CCOP(=O)(OCC)C(Nc1ccc(CC(=O)NCCCNC(=O)[C@@]2(C)CC[C@]3(C)CC[C@]4(C)C(=CC(=O)[C@@H]5[C@@]6(C)CC[C@H](OC(C)=O)C(C)(C)[C@@H]6CC[C@]54C)[C@@H]3C2)cc1)c1cccc(OC)c1 (some centres undefined) | 36.7 | 38.2 | – | 39.3 | 31.7 | > 30 | > 50 | 39.5 |
| CCOP(=O)(OCC)C(Nc1ccc(CC(=O)NCCCNC(=O)[C@@]2(C)CC[C@]3(C)CC[C@]4(C)C(=CC(=O)[C@@H]5[C@@]6(C)CC[C@H](O)C(C)(C)[C@@H]6CC[C@]54C)[C@@H]3C2)cc1)c1ccccc1 (some centres undefined) | 31.1 | 40.4 | – | 36 | 46.1 | 28.2 | > 50 | 31 |
| CCOP(=O)(OCC)C(Nc1ccc(CC(=O)NCCCCNC(=O)[C@@]2(C)CC[C@]3(C)CC[C@]4(C)C(=CC(=O)[C@@H]5[C@@]6(C)CC[C@H](O)C(C)(C)[C@@H]6CC[C@]54C)[C@@H]3C2)cc1)c1ccccc1 (some centres undefined) | 36.3 | 37.1 | – | 33.2 | 30.5 | 25.1 | > 50 | 27.8 |
| CCOP(=O)(OCC)C(Nc1ccc(CC(=O)NCCCCNC(=O)[C@@]2(C)CC[C@]3(C)CC[C@]4(C)C(=CC(=O)[C@@H]5[C@@]6(C)CC[C@H](O)C(C)(C)[C@@H]6CC[C@]54C)[C@@H]3C2)cc1)c1cccc(F)c1 (some centres undefined) | > 50 | > 50 | – | > 50 | > 50 | > 30 | > 50 | > 50 |
| CCOP(=O)(OCC)C(Nc1ccc(CC(=O)NCCCNC(=O)[C@@]2(C)CC[C@]3(C)CC[C@]4(C)C(=CC(=O)[C@@H]5[C@@]6(C)CC[C@H](O)C(C)(C)[C@@H]6CC[C@]54C)[C@@H]3C2)cc1)c1ccc(Br)cc1 (some centres undefined) | 35.7 | 35.6 | – | 31.9 | 20.3 | > 30 | > 50 | 25.1 |
| CCOP(=O)(OCC)C(Nc1ccc(CC(=O)NCCCNC(=O)[C@@]2(C)CC[C@]3(C)CC[C@]4(C)C(=CC(=O)[C@@H]5[C@@]6(C)CC[C@H](OC(C)=O)C(C)(C)[C@@H]6CC[C@]54C)[C@@H]3C2)cc1)c1cccc(Br)c1 (some centres undefined) | > 50 | > 50 | – | > 50 | > 50 | > 30 | > 50 | > 50 |
| CCOP(=O)(OCC)C(Nc1ccc(CC(=O)NCCCCNC(=O)[C@@]2(C)CC[C@]3(C)CC[C@]4(C)C(=CC(=O)[C@@H]5[C@@]6(C)CC[C@H](OC(C)=O)C(C)(C)[C@@H]6CC[C@]54C)[C@@H]3C2)cc1)c1cccc(OC)c1 (some centres undefined) | 32.9 | 35.3 | – | 27.2 | 27.4 | 23.4 | > 50 | 36.6 |

Second part, led by results:

| IC50 (MGC-803) [µM] | IC50 (HepG2) [µM] | IC50 ([1]; a549) | IC50 (A549) [µM] | IC50 (NCI-H460) [µM] | IC50 [1, 2] [µM] | Structure (SMILES) | IC50 (L02) [µM] | IC50 (MG-63) [µM] |
| --- | --- | --- | --- | --- | --- | --- | --- | --- |
| 16.3 | 15.3 | – | 15.2 | 14.1 | 2.01 | CCOP(=O)(OCC)C(Nc1ccc(CC(=O)NCCCCNC(=O)[C@@]2(C)CC[C@]3(C)CC[C@]4(C)C(=CC(=O)[C@@H]5[C@@]6(C)CC[C@H](OC(C)=O)C(C)(C)[C@@H]6CC[C@]54C)[C@@H]3C2)cc1)c1ccc(OC)cc1 (some centres undefined) | > 50 | 13.9 |
| 29.9 | 23.6 | – | 20.5 | 17.1 | 28.4 | CCOP(=O)(OCC)C(Nc1ccc(CC(=O)NCCCNC(=O)[C@@]2(C)CC[C@]3(C)CC[C@]4(C)C(=CC(=O)[C@@H]5[C@@]6(C)CC[C@H](OC(C)=O)C(C)(C)[C@@H]6CC[C@]54C)[C@@H]3C2)cc1)c1ccc(Br)cc1 (some centres undefined) | > 50 | 21.3 |
| 25.7 | 36.8 | – | 23.1 | 29.4 | 17.1 | CCOP(=O)(OCC)C(Nc1ccc(CC(=O)NCCCNC(=O)[C@@]2(C)CC[C@]3(C)CC[C@]4(C)C(=CC(=O)[C@@H]5[C@@]6(C)CC[C@H](O)C(C)(C)[C@@H]6CC[C@]54C)[C@@H]3C2)cc1)c1ccc(OC)cc1 (some centres undefined) | > 50 | 23.6 |
| 17.4 | 19.8 | – | 17.3 | 10.2 | 11.1 | CCOP(=O)(OCC)C(Nc1ccc(CC(=O)NCCCCNC(=O)[C@@]2(C)CC[C@]3(C)CC[C@]4(C)C(=CC(=O)[C@@H]5[C@@]6(C)CC[C@H](OC(C)=O)C(C)(C)[C@@H]6CC[C@]54C)[C@@H]3C2)cc1)c1ccc(Br)cc1 (some centres undefined) | > 50 | 19.2 |
| 18.3 | 20.2 | – | 19.8 | 19.4 | 6.09 | CCOP(=O)(OCC)C(Nc1ccc(CC(=O)NCCCCNC(=O)[C@@]2(C)CC[C@]3(C)CC[C@]4(C)C(=CC(=O)[C@@H]5[C@@]6(C)CC[C@H](O)C(C)(C)[C@@H]6CC[C@]54C)[C@@H]3C2)cc1)c1ccc(F)cc1 (some centres undefined) | > 50 | 12.4 |
| 27.2 | 37.7 | – | 34 | 29.5 | > 30 | CCOP(=O)(OCC)C(Nc1ccc(CC(=O)NCCCNC(=O)[C@@]2(C)CC[C@]3(C)CC[C@]4(C)C(=CC(=O)[C@@H]5[C@@]6(C)CC[C@H](OC(C)=O)C(C)(C)[C@@H]6CC[C@]54C)[C@@H]3C2)cc1)c1cccc(F)c1 (some centres undefined) | > 50 | > 50 |
| 30.9 | 29.2 | – | 24.9 | 25.2 | 16.3 | CCOP(=O)(OCC)C(Nc1ccc(CC(=O)NCCCCNC(=O)[C@@]2(C)CC[C@]3(C)CC[C@]4(C)C(=CC(=O)[C@@H]5[C@@]6(C)CC[C@H](O)C(C)(C)[C@@H]6CC[C@]54C)[C@@H]3C2)cc1)c1ccc(Br)cc1 (some centres undefined) | > 50 | 24.6 |
| 20.5 | 29.1 | – | 17.9 | 17.3 | 8.89 | CCOP(=O)(OCC)C(Nc1ccc(CC(=O)NCCCNC(=O)[C@@]2(C)CC[C@]3(C)CC[C@]4(C)C(=CC(=O)[C@@H]5[C@@]6(C)CC[C@H](O)C(C)(C)[C@@H]6CC[C@]54C)[C@@H]3C2)cc1)c1ccc(F)cc1 (some centres undefined) | > 50 | 16.5 |
| 15.2 | 26.3 | – | 23.1 | 13.2 | 13.2 | CCOP(=O)(OCC)C(Nc1ccc(CC(=O)NCCCCNC(=O)[C@@]2(C)CC[C@]3(C)CC[C@]4(C)C(=CC(=O)[C@@H]5[C@@]6(C)CC[C@H](OC(C)=O)C(C)(C)[C@@H]6CC[C@]54C)[C@@H]3C2)cc1)c1ccccc1 (some centres undefined) | > 50 | 20.2 |
| 21 | 21.3 | – | 26.4 | 28.2 | 27.4 | CCOP(=O)(OCC)C(Nc1ccc(CC(=O)NCCCCNC(=O)[C@@]2(C)CC[C@]3(C)CC[C@]4(C)C(=CC(=O)[C@@H]5[C@@]6(C)CC[C@H](OC(C)=O)C(C)(C)[C@@H]6CC[C@]54C)[C@@H]3C2)cc1)c1cccc(F)c1 (some centres undefined) | > 50 | 22.8 |
| 21 | 31.6 | – | 30.3 | 23.2 | 22.1 | CCOP(=O)(OCC)C(Nc1ccc(CC(=O)NCCCNC(=O)[C@@]2(C)CC[C@]3(C)CC[C@]4(C)C(=CC(=O)[C@@H]5[C@@]6(C)CC[C@H](OC(C)=O)C(C)(C)[C@@H]6CC[C@]54C)[C@@H]3C2)cc1)c1ccccc1 (some centres undefined) | > 50 | 25.3 |
